According to ChEMBL document CHEMBL1177681, “Hybrid diarylbenzopyrimidine non-nucleoside reverse transcriptase inhibitors as promising new leads for improved anti-HIV-1 chemotherapy” (Bioorg Med Chem, 2010):

Columns and labels:
[1] = test system: Human immunodeficiency virus 1; assay: Antiviral activity against wild type HIV1 3B infected in human MT4 cells assessed as protection against virus-induced cytopathogenicity after 4 days by MTT assay; assay type: functional, organism-based; conditions: Human immunodeficiency virus 1, 3B, MT4, 96 h
Procedure, shortened: (§1)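 MT-4 cells at 1 × 10⁵ cells/mL infected at multiplicity of infection 0.02, then immediately plated onto serial dilutions of compound (DMSO stocks of 50 mM or higher). After 4 days at 37 °C, viable cells counted by MTT. […] Virus stocks titrated in MT-4 cells as CCID50.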

[2] = test system: Human immunodeficiency virus 2; assay: Antiviral activity against wild type HIV2 ROD infected in human MT4 cells assessed as protection against virus-induced cytopathogenicity after 4 days by MTT assay; assay type: functional, organism-based; conditions: Human immunodeficiency virus 2, ISOLATE ROD, MT4, 96 h; procedure, shortened: as §1
[3] = Cytotoxicity against human MT4 cells after 4 days by MTT assay; assay type: cell-based
Procedure, shortened: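 Uninfected MT-4 cells were run in parallel with the antiviral plates and exposed to serial compound dilutions (DMSO stocks of 50 mM or higher) for 4 days at 37 °C. Viability was read by MTT.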

[4] = Selectivity index, CC50 for human MT4 cells to EC50 for wild type HIV1 3B; assay type: toxicity, cell-based; conditions: read-out: Ratio CC50/EC50
Procedure, shortened: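 Selectivity index is calculated as CC50 in uninfected MT-4 cells divided by EC50 against HIV-1 IIIB. Both come from parallel 4-day MTT readings at 37 °C, with infection at multiplicity of infection 0.02.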

[5] = test system: Human immunodeficiency virus 1; assay: Antiviral activity against HIV1 with reverse transcriptase K103N, Y181C mutant infected in human MT4 cells assessed as protection against virus-induced cytopathogenicity after 4 days by MTT assay; assay type: functional, organism-based; conditions: Human immunodeficiency virus 1, MT4, 96 h
Procedure, shortened: (§2)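 MT-4 cells at 1 × 10⁵ cells/mL were infected with the mutant HIV-1 at a multiplicity of infection of 0.02. Virus stocks were titred in MT-4 cells as CCID₅₀. Cells were plated at once onto serial compound dilutions, with DMSO stocks at 50 mM or higher. After 4 days at 37 °C, viable cells were counted by MTT. EC₅₀ is the concentration giving 50% protection from viral cytopathicity.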

[6] = test system: Human immunodeficiency virus 1; assay: Antiviral activity against wild type HIV1 LAI infected in human MT4 cells assessed as protection against virus-induced cytopathogenicity after 4 days by MTT assay; assay type: functional, organism-based; conditions: Human immunodeficiency virus 1, LAI, MT4, 96 h
[7] = test system: Human immunodeficiency virus 1; assay: Antiviral activity against HIV1 with reverse transcriptase E138K mutant infected in human MT4 cells assessed as protection against virus-induced cytopathogenicity after 4 days by MTT assay; assay type: functional, organism-based; conditions: Human immunodeficiency virus 1, MT4, 96 h; procedure, shortened: as §2
[8] = test system: Human immunodeficiency virus 1; assay: Antiviral activity against HIV1 with reverse transcriptase L100I mutant infected in human MT4 cells assessed as protection against virus-induced cytopathogenicity after 4 days by MTT assay; assay type: functional, organism-based; conditions: Human immunodeficiency virus 1, MT4, 96 h; procedure, shortened: as §2
[9] = test system: Human immunodeficiency virus 1; assay: Antiviral activity against HIV1 with reverse transcriptase K103N mutant infected in human MT4 cells assessed as protection against virus-induced cytopathogenicity after 4 days by MTT assay; assay type: functional, organism-based; conditions: Human immunodeficiency virus 1, MT4, 96 h
[10] = test system: Human immunodeficiency virus 1; assay: Antiviral activity against HIV1 with reverse transcriptase Y181C mutant infected in human MT4 cells assessed as protection against virus-induced cytopathogenicity after 4 days by MTT assay; assay type: functional, organism-based; conditions: Human immunodeficiency virus 1, MT4, 96 h; procedure, shortened: as §2
[11] = test system: Human immunodeficiency virus 1; assay: Antiviral activity against HIV1 with reverse transcriptase Y188L mutant infected in human MT4 cells assessed as protection against virus-induced cytopathogenicity after 4 days by MTT assay; assay type: functional, organism-based; conditions: Human immunodeficiency virus 1, MT4, 96 h; procedure, shortened: as §2
[12] = test system: Human immunodeficiency virus 1; assay: Antiviral activity against HIV1 with reverse transcriptase F227L, V106A mutant infected in human MT4 cells assessed as protection against virus-induced cytopathogenicity after 4 days by MTT assay; assay type: functional, organism-based; conditions: Human immunodeficiency virus 1, MT4, 96 h; procedure, shortened: as §2

## N#Cc1ccc(Nc2nc(Oc3ccccc3)c3ccccc3n2)cc1
[1]
  EC50: 1.33 µM
[2]
  EC50: > 369 µM
[3]
  CC50 at 96 h: 370 µM
[4]
  selectivity ratio: > 279

## Cc1ccccc1Oc1nc(Nc2ccc(C#N)cc2)nc2ccccc12
[1]
  EC50: 0.057 µM
[2]
  EC50: > 355 µM
[3]
  CC50 at 96 h: 355 µM
[4]
  selectivity ratio: > 6210

## Cc1cccc(Oc2nc(Nc3ccc(C#N)cc3)nc3ccccc23)c1
[1]
  EC50: 0.823 µM
[2]
  EC50: > 355 µM
[3]
  CC50 at 96 h: 355 µM
[4]
  selectivity ratio: > 436

## COc1ccccc1Oc1nc(Nc2ccc(C#N)cc2)nc2ccccc12
[1]
  EC50: 0.12 µM
[2]
  EC50: > 26 µM
[3]
  CC50 at 96 h: 150 µM
[4]
  selectivity ratio: 1260

## Cc1ccc(Oc2nc(Nc3ccc(C#N)cc3)nc3ccccc23)cc1
[1]
  EC50: 0.105 µM
[2]
  EC50: > 86 µM
[3]
  CC50 at 96 h: 87 µM
[4]
  selectivity ratio: 831

## N#Cc1ccc(Nc2nc(Oc3ccccc3Cl)c3ccccc3n2)cc1
[1]
  EC50: 0.037 µM
[2]
  EC50: > 37 µM
[3]
  CC50 at 96 h: 38 µM
[4]
  selectivity ratio: 982

## N#Cc1ccc(Nc2nc(Oc3ccc(F)cc3)c3ccccc3n2)cc1
[1]
  EC50: 0.59 µM
[2]
  EC50: > 351 µM
[3]
  CC50 at 96 h: > 351 µM
[4]
  selectivity ratio: > 607

## N#Cc1ccc(Nc2nc(Oc3ccc(Cl)cc3)c3ccccc3n2)cc1
[1]
  EC50: 0.19 µM
[2]
  EC50: > 197 µM
[3]
  CC50 at 96 h: 198 µM
[4]
  selectivity ratio: 1040

## N#Cc1ccc(Nc2nc(Oc3ccc(Br)cc3)c3ccccc3n2)cc1
[1]
  EC50: 0.264 µM
[2]
  EC50: > 214 µM
[3]
  CC50 at 96 h: 215 µM
[4]
  selectivity ratio: 810

## COc1ccc(Oc2nc(Nc3ccc(C#N)cc3)nc3ccccc23)cc1
[1]
  EC50: 0.19 µM
[2]
  EC50: > 339 µM
[5]
  EC50: > 339 µM
[3]
  CC50 at 96 h: 340 µM
[4]
  selectivity ratio: > 1790

## N#Cc1ccc(Nc2nc(Oc3ccc(Cl)cc3Cl)c3ccccc3n2)cc1
[1]
  EC50: 0.023 µM
[2]
  EC50: > 31 µM
[5]
  EC50: > 31 µM
[3]
  CC50 at 96 h: 32 µM
[4]
  selectivity ratio: 1410

## N#Cc1ccc(Nc2nc(Oc3c(Cl)cc(Cl)cc3Cl)c3ccccc3n2)cc1
[1]
  EC50: 0.021 µM
[2]
  EC50: > 55 µM
[5]
  EC50: 1.5 µM
[3]
  CC50 at 96 h: 56 µM
[4]
  selectivity ratio: 2630

## Cc1cccc(C)c1Oc1nc(Nc2ccc(C#N)cc2)nc2ccccc12
[1]
  EC50: 0.023 µM
[2]
  EC50: ≥ 10 µM
[5]
  EC50: 0.53 µM
[3]
  CC50 at 96 h: 35 µM
[4]
  selectivity ratio: 1510

## Cc1cc(C)c(Oc2nc(Nc3ccc(C#N)cc3)nc3ccccc23)c(C)c1
[1]
  EC50: 0.011 µM
[2]
  EC50: > 34 µM
[5]
  EC50: 2 µM
[3]
  CC50 at 96 h: > 34 µM
[4]
  selectivity ratio: > 3220

## Cc1cc(Br)cc(Br)c1Oc1nc(Nc2ccc(C#N)cc2)nc2ccccc12
[1]
  EC50: 0.019 µM
[2]
  EC50: ≥ 14 µM
[5]
  EC50: 0.35 µM
[3]
  CC50 at 96 h: 150 µM
[4]
  selectivity ratio: 7930

## Cc1cc(Br)c(Oc2nc(Nc3ccc(C#N)cc3)nc3ccccc23)c(Br)c1
[1]
  EC50: 0.02 µM
[2]
  EC50: ≥ 4.6 µM
[5]
  EC50: 0.59 µM
[3]
  CC50 at 96 h: 25 µM
[4]
  selectivity ratio: 1280

## N#Cc1ccc(Nc2nc(Oc3c(Br)cc(Br)cc3Br)c3ccccc3n2)cc1
[1]
  EC50: 0.028 µM
[2]
  EC50: ≥ 8.6 µM
[5]
  EC50: 0.93 µM
[3]
  CC50 at 96 h: 58 µM
[4]
  selectivity ratio: 2120

## CCOc1cc(C#N)cc(Cl)c1Oc1nc(Nc2ccc(C#N)cc2)nc2ccccc12
[1]
  EC50: 0.0075 µM
[2]
  EC50: > 21 µM
[5]
  EC50: 0.29 µM
[3]
  CC50 at 96 h: 22 µM
[4]
  selectivity ratio: 2970

## COc1cc(C#N)ccc1Oc1nc(Nc2ccc(C#N)cc2)nc2ccccc12
[1]
  EC50: 0.033 µM
[2]
  EC50: > 140 µM
[5]
  EC50: > 140 µM
[3]
  CC50 at 96 h: ≥ 140 µM
[4]
  selectivity ratio: 64200

## COc1cc(C#N)cc(OC)c1Oc1nc(Nc2ccc(C#N)cc2)nc2ccccc12
[1]
  EC50: 0.0087 µM
[2]
  EC50: > 194 µM
[5]
  EC50: 0.92 µM
[3]
  CC50 at 96 h: 194 µM
[4]
  selectivity ratio: 22000

## CCOc1cc(C#N)cc(OCC)c1Oc1nc(Nc2ccc(C#N)cc2)nc2ccccc12
[1]
  EC50: 0.016 µM
[2]
  EC50: > 108 µM
[5]
  EC50: > 108 µM
[3]
  CC50 at 96 h: 108 µM
[4]
  selectivity ratio: 6770

## CCCOc1cc(C#N)cc(OC)c1Oc1nc(Nc2ccc(C#N)cc2)nc2ccccc12
[1]
  EC50: 0.013 µM
[2]
  EC50: > 5.2 µM
[5]
  EC50: > 5.2 µM
[3]
  CC50 at 96 h: 5.2 µM
[4]
  selectivity ratio: 408

## CCCOc1cc(C#N)cc(OCC)c1Oc1nc(Nc2ccc(C#N)cc2)nc2ccccc12
[1]
  EC50: 0.058 µM
[2]
  EC50: > 122 µM
[5]
  EC50: > 122 µM
[3]
  CC50 at 96 h: 123 µM
[4]
  selectivity ratio: 2080

## Cc1cc(C#N)cc(C)c1Oc1nc(Nc2ccc(C#N)cc2)nc2ccc(Cl)cc12
[1]
  EC50: 0.0085 µM
[2]
  EC50: > 117 µM
[5]
  EC50: 0.7 µM
[3]
  CC50 at 96 h: 117 µM
[4]
  selectivity ratio: 13800

## CC(C)Nc1cccnc1N1CCN(C(=O)c2cc3cc(NS(C)(=O)=O)ccc3[nH]2)CC1 [DELAVIRDINE]
[1]
  EC50: 0.479 µM
[5]
  EC50: > 43 µM
[3]
  CC50 at 96 h: > 43 µM
[4]
  selectivity ratio: > 92
[6]
  EC50: 0.61 µM
[7]
  EC50: 0.566 µM
[8]
  EC50: 7.95 µM
[9]
  EC50: 6.51 µM
[10]
  EC50: 6.25 µM
[11]
  EC50: 6.43 µM
[12]
  EC50: 9.85 µM

## O=C1Nc2ccc(Cl)cc2[C@@](C#CC2CC2)(C(F)(F)F)O1 [EFAVIRENZ]
[5]
  EC50: 0.11 µM
[3]
  CC50 at 96 h: ≥ 6.3 µM
[7]
  EC50: 0.0054 µM
[8]
  EC50: 0.032 µM
[9]
  EC50: 0.066 µM
[10]
  EC50: 0.0057 µM
[11]
  EC50: 0.222 µM
[12]
  EC50: 0.104 µM

## Cc1ccnc2c1NC(=O)c1cccnc1N2C1CC1 [NEVIRAPINE]
[1]
  EC50: 1.32 µM
[5]
  EC50: ≥ 15 µM
[3]
  CC50 at 96 h: ≥ 15 µM
[6]
  EC50: 0.102 µM
[7]
  EC50: 0.162 µM
[8]
  EC50: 2.03 µM
[10]
  EC50: > 15 µM
[11]
  EC50: > 15 µM
[12]
  EC50: > 15 µM
